Reference: publication PMC4506969 (International Journal for Parasitology: Drugs and Drug …, 2015)
Several values for one entry are separate records, joined by “and”; a condition that tells them apart may be missing. Identical values can stand only once. Like-named read-outs stand apart in the source and are kept apart here.

How the values were obtained:
P. falciparum Dd2 = assay: P. falciparum growth inhibition assay, [3H] hypoxanthine incorporation, Dd2 line; type: cell-based; details: Plasmodium falciparum, DD2, read-out: P. falciparum IC50 Dd2
[1] = system: asexual-stage P. falciparum; assay: P. falciparum asexual-stage growth inhibition, line not specified or both lines; type: cell-based, Plasmodium falciparum; details: for IC50 / IC90: Plasmodium falciparum; for IC50: 3D7|DD2, read-out: IC50 against 3D7 and Dd2 P. falciparum lines; for IC90: in Homo sapiens, read-out: P. falciparum IC90; for P. falciparum SI (Selectivity Index): mammalian cell IC50/P. falciparum IC50, larger values indicate greater parasite selectivity
[2] = system: Neonatal foreskin fibroblast (NFF) cells; assay: NFF cytotoxicity assay; type: cell-based; details: Homo sapiens, 72 h, read-out: Mammalian cell IC50 NFF
[3] = system: tetra-acetylated histone H4 in P. falciparum 3D7 trophozoites; assay: Protein hyperacetylation assay, Western blot, anti-tetra-acetyl histone H4; type: cell-based, Plasmodium falciparum; details: 3× IC50, 3 h; for Hyperacetylation, anti-(tetra) acetyl H4 antibody (words): vs vehicle control
Procedure, shortened: (§1)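 Synchronous trophozoite-stage 3D7-infected erythrocytes (3–5% parasitemia, 5% haematocrit) were exposed for 3 h, with controls of 0.05% DMSO vehicle, chloroquine and a reference HDAC inhibitor. Lysis used 0.15% saponin, then PBS washes, SDS-PAGE and PVDF blotting. Rabbit primaries ran overnight at 4 °C: tetra-acetyl H4 1:2000, H3K9 1:1000, H3 N-terminus 1:500. Membranes were stripped at pH 2 and reprobed with anti-RAP2. Densitometry was RAP2-normalised and expressed as fold change vs vehicle (=1).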

HEK293 cells = assay: HEK293 cytotoxicity assay; type: cell-based; details: read-out: Mammalian cell IC50 HEK 293
recombinant PfHDAC1 = target: T1, recombinant PfHDAC1 (Plasmodium falciparum, UniProt Q7K6A1); assay: Deacetylase activity assay, recombinant PfHDAC1; type: biochemical; details: mean (±SD) of two independent assays; for inhibition at 1 µM: read-out: PfHDAC1 % inhibition at 1 μM, 1 μM
T1 sequence (Q7K6A1 1-449): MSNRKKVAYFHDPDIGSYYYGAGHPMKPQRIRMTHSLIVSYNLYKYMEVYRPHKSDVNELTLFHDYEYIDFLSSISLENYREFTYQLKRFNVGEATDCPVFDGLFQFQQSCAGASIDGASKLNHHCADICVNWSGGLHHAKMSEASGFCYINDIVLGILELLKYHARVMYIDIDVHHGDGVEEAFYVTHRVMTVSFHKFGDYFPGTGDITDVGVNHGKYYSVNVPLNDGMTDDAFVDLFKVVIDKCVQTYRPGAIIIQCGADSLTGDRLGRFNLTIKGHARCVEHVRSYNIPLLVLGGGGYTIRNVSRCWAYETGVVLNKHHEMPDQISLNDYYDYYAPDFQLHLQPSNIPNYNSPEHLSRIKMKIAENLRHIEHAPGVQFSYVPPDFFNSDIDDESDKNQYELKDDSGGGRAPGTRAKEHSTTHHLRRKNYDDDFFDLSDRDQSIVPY
Procedure, shortened: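 Recombinant PfHDAC1 (32 ng/ml) was incubated with test compound or control at 1 μM, or with vehicle (0.5% DMSO). Ac-RGK(Ac)-AMC fluorogenic substrate was added for 1 h at 37 °C, then activator solution for 10 min at room temperature. Fluorescence (ex 350–380/em 440–460 nm) was read within 60 min. Percent inhibition was calculated versus DMSO controls from two independent assays, each in duplicate.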

P. falciparum 3D7 = assay: microbe, parasite or virus in culture; type: cell-based; details: Plasmodium falciparum, 3D7, read-out: P. falciparum IC50 3D7
[4] = system: T. b. brucei 427 bloodstream trypanosomes; assay: T. b. brucei growth inhibition assay; type: cell-based, Trypanosoma brucei brucei; details: for IC50: read-out: T. b. brucei IC50; for IC90: in Homo sapiens, read-out: T. b. brucei IC90; for T. b. brucei SI (Selectivity Index): mammalian cell IC50/T. brucei IC50
T. b. brucei = details: read-out: T. b. brucei growth IC50; ref Carrillo et al., 2015; cited from earlier work
[5] = system: acetyl histone H3 N-terminus in P. falciparum 3D7 trophozoites; assay: Protein hyperacetylation assay, Western blot, anti-acetyl histone H3 N-terminus; type: cell-based, Plasmodium falciparum; details: 3× IC50, 3 h
Procedure, shortened: as §1

[6] = system: acetyl histone H3 lysine 9 in P. falciparum 3D7 trophozoites; assay: Protein hyperacetylation assay, Western blot, anti-acetyl histone H3 lysine 9; type: cell-based, Plasmodium falciparum; details: 3× IC50, 3 h
Procedure, shortened: as §1

P. falciparum = details: read-out: P. falciparum in vitro growth IC50; ref Patel et al., 2009; cited from earlier work
[7] = system: sexual stage P. falciparum gametocytes; details: ref Sun et al., 2014, cited from earlier work; for IC50: read-out: Sexual stage P. falciparum gametocytes IC50
[8] = HEK293 cytotoxicity assay; type: cell-based; details: human, HEK293 cells
late stage gametocytes = details: read-out: Late stage gametocytes IC50; ref Trenholme et al., 2014; cited from earlier work
early stage gametocytes = details: read-out: Early stage gametocytes IC50; ref Trenholme et al., 2014; cited from earlier work

SMILES | IC50 (P. falciparum Dd2) | IC90 [1] | P. falciparum SI (Selectivity Index) [1] | IC50 [2] | Hyperacetylation, anti-(tetra) acetyl H4 antibody (words) [3] | IC50 (HEK293 cells; Homo sapiens, HEK293, 48 h) | inhibition at 1 µM (recombinant PfHDAC1) | IC50 (P. falciparum 3D7) | Times less active against T.b. brucei than P. falciparum [4] | IC50 ([4]; Trypanosoma brucei, 48 h) | IC90 ([4]; Trypanosoma brucei) | T. b. brucei SI (Selectivity Index) [4] | other results
O=C(/C=C/c1cccc(S(=O)(=O)Nc2ccccc2)c1)NO [Belinostat, belinostat] | 130 nM | 120 nM | 11–40 | 2370 nM | caused hyperacetylation | 1420 nM | 78.5 ± 4.7% | 60 nM | ~100 times | 2610 nM | 3640 nM | <1 | IC50 [1]: < 200 nM; Fold increase in acetylation signal, anti-(tetra) acetyl H4 antibody ([3]; relative density vs DMSO control, normalised to RAP2): > 1.3 fold; IC50 (T. b. brucei): 2200 nM
CCN(CC)CCCC(C)Nc1ccnc2cc(Cl)ccc12 (stereo not drawn) [Chloroquine, chloroquine] | 80 nM |  | 612–4893 | 48900 nM | did not result in hyperacetylation |  |  | 10 nM |  | 9920 nM |  | 5 | 
CC(=O)NCC(=O)O.CC(=O)NCC(=O)O.N=C(N)c1ccc(N=NNc2ccc(C(=N)N)cc2)cc1 [Diminazene aceturate, diminazene aceturate] |  |  |  |  |  |  |  |  |  |  |  | >617 | IC50 (HEK293 cells; 48 h exposure, resazurin): > 37000 nM; IC50 ([4]; 427 bloodstream form, 48 h exposure): 60 nM
Cc1[nH]c2ccccc2c1CCNCc1ccc(/C=C/C(=O)NO)cc1 [Panobinostat, panobinostat] | 30 nM | 10 nM |  | 70 nM | did not increase acetylation |  | ~100% | 10 nM | ~100 times | 1690 nM | 3280 nM |  | Hyperacetylation, anti-histone H3 N-terminus antibody [5]: did not increase acetylation; Hyperacetylation, anti-histone H3 lysine 9 antibody [6]: cause hyperacetylation; IC50 (P. falciparum): ~20 nM; Hyperacetylation, anti-(tetra) acetyl H4 antibody (words) ([3]; listed as panobinostat): did not result in hyperacetylation; IC50 [7]: 940 nM; IC50 (T. b. brucei): 1600 nM
N=C(N)c1ccc(OCCCCCOc2ccc(C(=N)N)cc2)cc1 [Pentamidine] |  |  |  |  |  | > 690 nM |  |  |  | 4 nM |  | >173 | 
COc1ccc(C[C@H](N)C(=O)N[C@H]2[C@@H](O)[C@H](n3cnc4c(N(C)C)ncnc43)O[C@@H]2CO)cc1 [Puromycin, puromycin] |  |  |  |  |  |  |  |  |  |  |  |  | IC50 at 48 h [8]: 797 nM
C/C=C1\NC(=O)[C@H]2CSSCC/C=C/[C@H](CC(=O)N[C@H](C(C)C)C(=O)N2)OC(=O)[C@H](C(C)C)NC1=O [Romidepsin, romidepsin] | 130 nM | 180 nM | <1 | 1 nM | caused hyperacetylation | < 5 nM | 48.3 ± 39.3% | 90 nM |  | 35 nM | 100 nM | <1 | Fold increase in hyperacetylation, anti-histone H3 lysine 9 antibody ([6]; vs vehicle control): 5–6 fold; IC50 [1]: < 200 nM; IC50 [7]: 640 nM; Selectivity for gametocytes compared to the mammalian cell line HepG2 [7]: > 10 fold
CC(/C=C/C(=O)NO)=C\[C@@H](C)C(=O)c1ccc(N(C)C)cc1 [TSA, trichostatin A] |  |  |  |  |  |  |  |  |  |  |  |  | IC50 (late stage gametocytes): 70 nM; IC50 (early stage gametocytes): 90 nM; PfHDAC1 % inhibition at 1 μM (recombinant PfHDAC1; 1 μM): ~100% and 98.9 ± 1.5%
O=C(CCCCCCC(=O)Nc1ccccc1)NO [Vorinostat, suberoylanilide hydroxamic acid] |  |  |  |  |  |  | 59.8 ± 12.7% |  | ~100 times |  | 18700 nM |  | IC50 (late stage gametocytes): 810 nM
